This is an account of results in PMC3528973 (Bioorganic & medicinal chemistry letters, 2011).

Structures are written as SMILES. In brackets after ≈: the same amount, converted by molar mass. Where only a bound is given, the exact number is not on record here.

The first data set deals with BJeH-LT (isogenic to BJeLR without HRAS^G12V). The data set can be described thus: Cell viability counterscreen in isogenic BJeH-LT cells. It is filed as cell-based. The following applies: read-out: IC50 BJeH-LT. A digest of the protocol: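 IC50 measured in BJeH-LT cells, the isogenic partner of BJeLR lacking mutant HRAS; each reported value is the mean of experiments run in triplicate.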
(In general: A counterscreen serves to expose hits that act by an unwanted route or on another target.)
One may read the IC50 as the concentration at which inhibition is half-maximal. Take `Cc1onc(C(=O)NCCNC(c2ccccc2)c2ccccc2)c1[N+](=O)[O-]` [Compound 2t]: the IC50 is greater than 20 µg/mL.

As for `Cn1ncc([N+](=O)[O-])c1C(=O)N1CCN(C(c2ccccc2)c2ccccc2)CC1` [Compound 2j], the concentration for half-maximal inhibition (IC50) is greater than 20 µg/mL.

For the compound `Cc1ccc(C(=O)N2CCN(C(c3ccccc3)c3ccccc3)CC2)c([N+](=O)[O-])c1` [Compound 2l], the IC50 was greater than 20 µg/mL.

As to `O=C(c1n[nH]cc1[N+](=O)[O-])N1CCN(C(c2ccccc2)c2ccccc2)CC1` [Compound 2h], the IC50 is greater than 20 µg/mL.

Turning to `Cc1onc(C(=O)N2CCN(C(c3ccccn3)c3ccccn3)CC2)c1[N+](=O)[O-]` [Compound 2u], the 50% inhibitory concentration (IC50) was greater than 20 µg/mL.

Take `Cc1onc(C(=O)N2CCN(C(c3ccncc3)c3ccncc3)CC2)c1[N+](=O)[O-]` [Compound 2v]: the IC50 was greater than 20 µg/mL.

Take `Cc1onc(C(=O)NCc2ccc(F)cc2)c1[N+](=O)[O-]` [Compound 2o]: the IC50 was greater than 20 µg/mL.

On to `COc1ccccc1N1CCN(C(=O)c2noc(C)c2[N+](=O)[O-])CC1` [Compound 2q], for which the IC50 is greater than 20 µg/mL.

As for `Cn1cc([N+](=O)[O-])c(C(=O)N2CCN(C(c3ccccc3)c3ccccc3)CC2)n1` [Compound 2i], the IC50 is greater than 20 µg/mL.

For `Cc1onc(C(=O)N2CCOCC2)c1[N+](=O)[O-]` [Compound 2n], the concentration for half-maximal inhibition (IC50) was greater than 20 µg/mL.

On to `CCC(=O)N1CCN(C(=O)c2noc(C)c2[N+](=O)[O-])CC1` [Compound 2p], for which the IC50 is greater than 20 µg/mL.

As for `Cc1onc(C(=O)N2CCN(Cc3ccccc3)CC2)c1[N+](=O)[O-]` [Compound 2r], the IC50 is greater than 20 µg/mL.

A further data set deals with DRD (expressing HRAS^G12V with alternative oncogenic constructs). The data set can be described thus: Cell viability in DRD cells. It is filed as cell-based. The following applies: DRD (HRAS^G12V) vs BJeH (non expressing HRAS^G12V).
For the compound `Cc1onc(C(=O)N2CCN(C(c3ccc(Cl)cc3)c3ccc(Cl)cc3)CC2)c1[N+](=O)[O-]` [Compound 2y], the “selectivity for the DRD vs the BJeH cell line” value is 6 fold.

Still in this data set, the particulars now being: DRD cell line.
On to `Cc1onc(C(=O)N2CCN(C(c3ccc(Cl)cc3)c3ccc(Cl)cc3)CC2)c1[N+](=O)[O-]` [Compound 2y], for which the “increase in activity compared to the hit compound 2a” value worked out at 16 fold.

Tested on in another data set: not listed separately
The data set can be described thus: Stability/reactivity toward glutathione. It is filed as physicochemical. The following applies: 48 hours incubation in PBS/DMSO (1/2) at room temperature, GSH 5 mM.
In turn, `COc1ccc(N(C(=O)CCl)C(C(=O)NCCc2ccccc2)c2cccs2)cc1Cl` (stereo not shown) [Compound 1a] returned a GSH adduct observed of 20%.

The data set is the same for the next values; noted with them: base (triethylamine) added.
For the compound `COc1ccc(N(C(=O)CCl)C(C(=O)NCCc2ccccc2)c2cccs2)cc1Cl` (stereo not shown) [Compound 1a], the “time in which formation of the GSH adduct was observed” value was found to be 1 h.

Another data set relates to BJeLR (expressing HRAS^G12V).
Assay: not given
The following applies: BJeLR vs BJeH-LT; cited from earlier work.
Take `COC(=O)c1ccc(C2c3[nH]c4ccccc4c3C[C@@H](C(=O)OC)N2C(=O)CCl)cc1` (stereo partly shown) [RSL3]: the “selectivity vs BJeH-LT” value is reported as “approximately 8 fold”.

The same data set, now with this note: read-out: IC50 in BJeLR; BJeLR; cited from earlier work.
As to `COC(=O)c1ccc(C2c3[nH]c4ccccc4c3C[C@@H](C(=O)OC)N2C(=O)CCl)cc1` (stereo partly shown) [RSL3], the IC50 was 100 nM.

Tested on in another data set: not listed separately
The data set can be described thus: Aqueous solubility.
Settings: not given
What is called solubility is the concentration that dissolves in the medium under given conditions. The compound `COc1ccc(N(C(=O)CCl)C(C(=O)NCS(=O)(=O)c2ccc(C)cc2)c2cccs2)cc1Cl` (stereo not shown) [Compound 1q] registered a solubility of 16 µM (≈ 8.66 µg/mL).

Take `COc1ccc(N(C(=O)CCl)C(C(=O)NCCc2ccccc2)c2cccs2)cc1Cl` (stereo not shown) [Compound 1a]: the solubility is less than 1 µM.

Staying with this data set, now noted: compared to 1a.
As to `COc1ccc(N(C(=O)CCl)C(C(=O)NCn2nnc3ccccc32)c2cccs2)cc1Cl` (stereo not shown) [Compound 1r], the “aqueous solubility (in words)” value was “did not improve solubility”.

For the next data set, the system named is BJeLR (expressing HRAS^G12V).
Assay: not given
Settings: not given
Turning to `Cc1ccc(C(=O)N2CCN(C(c3ccccc3)c3ccccc3)CC2)c([N+](=O)[O-])c1` [Compound 2l], the “activity in the cell assays (in words)” value was “inactive”.

On to `O=C(c1cc([N+](=O)[O-])ccn1)N1CCN(C(c2ccccc2)c2ccccc2)CC1` [Compound 2k], for which the “activity in the cell assays (in words)” value was “weak inhibitor”.

Turning to `Cc1onc(C(=O)N2CCN(C(c3ccccn3)c3ccccn3)CC2)c1[N+](=O)[O-]` [Compound 2u], the “activity in the cell assays (in words)” value was “inactive”.

For the compound `Cc1onc(C(=O)N2CCN(C(c3ccncc3)c3ccncc3)CC2)c1[N+](=O)[O-]` [Compound 2v], the “activity in the cell assays (in words)” value is “inactive”.

With `Cc1onc(C(=O)NCc2ccc(F)cc2)c1[N+](=O)[O-]` [Compound 2o], the “activity in the cell assays (in words)” value is “inactive”.

For the compound `COc1ccc(N(C(=O)CCl)C(C(=O)NCCc2ccccc2)c2nc(C)cs2)cc1Cl` (stereo not shown) [Compound 1k], the “activity in the cell assays (in words)” value is “inactive”.

With `COc1ccccc1N1CCN(C(=O)c2noc(C)c2[N+](=O)[O-])CC1` [Compound 2q], the “activity in the cell assays (in words)” value was “inactive”.

For `O=C(c1ccc([N+](=O)[O-])o1)N1CCN(C(c2ccccc2)c2ccccc2)CC1` [Compound 2m], the “activity in the cell assays (in words)” value is “inactive”.

On to `Cc1onc(C(=O)N2CCOCC2)c1[N+](=O)[O-]` [Compound 2n], for which the “activity in the cell assays (in words)” value is “inactive”.

`CCC(=O)N1CCN(C(=O)c2noc(C)c2[N+](=O)[O-])CC1` [Compound 2p]: the “activity in the cell assays (in words)” value is “inactive”.

Turning to `Cc1onc(C(=O)N2CCN(Cc3ccccc3)CC2)c1[N+](=O)[O-]` [Compound 2r], the “activity in the cell assays (in words)” value is reported as “eliminate activity”.

The same data set, now with this note: BJeLR.
Consider `Cc1onc(C(=O)N2CCN(C(c3ccc(Cl)cc3)c3ccc(Cl)cc3)CC2)c1[N+](=O)[O-]` [Compound 2y], for which the “increase in activity compared to 2a” value turned out to be 14 fold.

As for `Cc1onc(C(=O)N2CCN(C(c3ccc(F)cc3)c3ccc(F)cc3)CC2)c1[N+](=O)[O-]` [Compound 2w], the “increase in activity compared to 2a” value was 5 fold.

For a further data set, the system named is BJeLR (expressing HRAS^G12V). The data set can be described thus: cells. Particulars: read-out: IC50 BJeLR.
With `Cn1ncc([N+](=O)[O-])c1C(=O)N1CCN(C(c2ccccc2)c2ccccc2)CC1` [Compound 2j], the IC50 was greater than 20 µg/mL.

With `Cc1ccc(C(=O)N2CCN(C(c3ccccc3)c3ccccc3)CC2)c([N+](=O)[O-])c1` [Compound 2l], the 50% inhibitory concentration (IC50) is greater than 20 µg/mL.

On to `O=C(c1n[nH]cc1[N+](=O)[O-])N1CCN(C(c2ccccc2)c2ccccc2)CC1` [Compound 2h], for which the half-inhibitory concentration (IC50) is greater than 20 µg/mL.

With `Cc1onc(C(=O)N2CCN(C(c3ccccn3)c3ccccn3)CC2)c1[N+](=O)[O-]` [Compound 2u], the half-maximal inhibitory concentration (IC50) was greater than 20 µg/mL.

As for `Cc1onc(C(=O)N2CCN(C(c3ccncc3)c3ccncc3)CC2)c1[N+](=O)[O-]` [Compound 2v], the IC50 was greater than 20 µg/mL.

On to `Cc1onc(C(=O)NCc2ccc(F)cc2)c1[N+](=O)[O-]` [Compound 2o], for which the IC50 was greater than 20 µg/mL.

In the case of `COc1ccccc1N1CCN(C(=O)c2noc(C)c2[N+](=O)[O-])CC1` [Compound 2q], the IC50 is greater than 20 µg/mL.

On to `Cn1cc([N+](=O)[O-])c(C(=O)N2CCN(C(c3ccccc3)c3ccccc3)CC2)n1` [Compound 2i], for which the 50% inhibitory concentration (IC50) was greater than 20 µg/mL.

For the compound `O=C(c1ccc([N+](=O)[O-])o1)N1CCN(C(c2ccccc2)c2ccccc2)CC1` [Compound 2m], the concentration for half-maximal inhibition (IC50) is greater than 20 µg/mL.

As to `Cc1onc(C(=O)N2CCOCC2)c1[N+](=O)[O-]` [Compound 2n], the half-maximal inhibitory concentration (IC50) was greater than 20 µg/mL.

Regarding `CCC(=O)N1CCN(C(=O)c2noc(C)c2[N+](=O)[O-])CC1` [Compound 2p], the IC50 is greater than 20 µg/mL.

With `Cc1onc(C(=O)N2CCN(Cc3ccccc3)CC2)c1[N+](=O)[O-]` [Compound 2r], the IC50 is greater than 20 µg/mL.
